Test [1] has as its system Neutrophil. Kind of test: Inhibition of […]-induced translocation of 5-lipoxygenase from cytosol to perinuclear region in human neutrophils at 0.1 uM to 10 uM by Western blot. The test is classed as functional, cell-based.
Test [2] relates to Rattus norvegicus. Nature of the test: Antiinflammatory activity against lambda carrageenan-induced pleurisy in Wistar Han rat assessed as reduction in exudate volume at 10 mg/kg, ip administered 30 mins before carrageenan challenge measured after 4 hrs by trypan blue staining. The test is classed as functional. More on the design: scale not given: the % may be the effect or the level left. To be noted: route intraperitoneal. The method, boiled down: (§1)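 Male Wistar Han rats (220-230 g; n = 10 per group) received compound ip, or vehicle (DMSO 4%), 30 min before intrapleural λ-carrageenan under anaesthesia. After 4 h, exudate was collected and its volume measured. Leukocytes were counted by light microscopy after trypan blue staining. LTB4 was measured by EIA (ng/rat). Data are mean ± SE.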

Test [3] deals with Rattus norvegicus. Kind of test: Antiinflammatory activity against lambda carrageenan-induced pleurisy in Wistar Han rat assessed as reduction in cellular infiltration at 10 mg/kg, ip administered 30 mins before carrageenan challenge measured after 4 hrs by trypan blue staining. The class given is functional. Further details: scale not given: the % may be the effect or the level left. To be noted: route intraperitoneal. The essentials: as §1

Test [4] relates to Rattus norvegicus. Nature of the test: Antiinflammatory activity against lambda carrageenan-induced pleurisy in Wistar Han rat assessed as reduction in LTB4 level at 10 mg/kg, ip administered 30 mins before carrageenan challenge measured after 4 hrs by EIA. The test is classed as functional. Further details: scale not given: the % may be the effect or the level left. To be noted: route intraperitoneal. The essentials:
as §1

The subject of test [5] is Rattus norvegicus. Kind of test: Antiinflammatory activity against lambda carrageenan-induced pleurisy in Wistar Han rat assessed as reduction in exudate volume at 4 mg/kg, ip administered 30 mins before carrageenan challenge measured after 4 hrs by trypan blue staining. The test is classed as functional. More on the design: scale not given: the % may be the effect or the level left. To be noted: route intraperitoneal. The essentials:
as §1

The subject of test [6] is Rattus norvegicus. Nature of the test: Antiinflammatory activity against lambda carrageenan-induced pleurisy in Wistar Han rat assessed as reduction in inflammatory cell number at 4 mg/kg, ip administered 30 mins before carrageenan challenge measured after 4 hrs by trypan blue staining. The class given is functional. Further details: scale not given: the % may be the effect or the level left. The note with it: route intraperitoneal. The essentials: as §1

For test [7], the system named is Rattus norvegicus. Nature of the test: Antiinflammatory activity against lambda carrageenan-induced pleurisy in Wistar Han rat assessed as reduction in LTB4 levels at 4 mg/kg, ip before carrageenan challenge measured after 4 hrs by EIA. The test is classed as functional. Further details: scale not given: the % may be the effect or the level left. To be noted: route intraperitoneal. The method, boiled down:
as §1

The subject of test [8] is Neutrophil. Nature of the test: Inhibition of […]-induced translocation of 5-lipoxygenase from cytosol to perinuclear region in human neutrophils at 100 uM by Western blotblot. The test is classed as functional, cell-based.

The structures appear in SMILES notation. Calls of active or inactive are those of the source. No cut-off for these calls is given here.

Take `CC(C)c1ccc2c(c1)c(SC(C)(C)C)c(CC(C)(C)C(=O)O)n2Cc1ccc(Cl)cc1`: in the test on Neutrophil [1], the result was inactive.
Consider `CC(c1cc2ccccc2s1)N(O)C(N)=O` (stereo not drawn) [ZILEUTON], for which the Activity turned out to be 77% with Rattus norvegicus [2], 41% with Rattus norvegicus [3] and 66% in the test with Rattus norvegicus [4].
Regarding `CCOC(=O)c1c(Cc2cccc(Cl)c2)[nH]c2c1cc(O)c1ccccc12`, the figures for the Activity in the test with Rattus norvegicus [5], in the test on Rattus norvegicus [6] and with Rattus norvegicus [7] were 77%, 40% and 49%, respectively. The outcome in the test with Neutrophil [8] was inactive.

Values taken from ChEMBL document CHEMBL1137012, “Structural optimization and biological evaluation of 2-substituted 5-hydroxyindole-3-carboxylates as potent inhibitors of human 5-lipoxygenase” (J Med Chem, 2009).
